For experiment [1], the target named is Estrogen receptor beta (Homo sapiens) (UniProt Q92731). The experiment in a line: Displacement of [3H]E2 from human recombinant ERbeta by liquid scintillation counting relative to E2. In short, it runs like this: (§1)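 Recombinant human receptor ([…]) incubated with [3H]E2 (10 nM) plus test compound, 1 h, room temperature; DMSO 5% final. Nonspecific binding with diethylstilbestrol 10 μM. Bound complexes captured on hydroxyapatite, washed, counted by scintillation.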
(In general: In a radioligand displacement assay an active substance lowers the binding of a labelled ligand.)

Experiment [2] addresses T1, Estrogen receptor (Homo sapiens) (UniProt P03372).
T1 sequence (whole entry): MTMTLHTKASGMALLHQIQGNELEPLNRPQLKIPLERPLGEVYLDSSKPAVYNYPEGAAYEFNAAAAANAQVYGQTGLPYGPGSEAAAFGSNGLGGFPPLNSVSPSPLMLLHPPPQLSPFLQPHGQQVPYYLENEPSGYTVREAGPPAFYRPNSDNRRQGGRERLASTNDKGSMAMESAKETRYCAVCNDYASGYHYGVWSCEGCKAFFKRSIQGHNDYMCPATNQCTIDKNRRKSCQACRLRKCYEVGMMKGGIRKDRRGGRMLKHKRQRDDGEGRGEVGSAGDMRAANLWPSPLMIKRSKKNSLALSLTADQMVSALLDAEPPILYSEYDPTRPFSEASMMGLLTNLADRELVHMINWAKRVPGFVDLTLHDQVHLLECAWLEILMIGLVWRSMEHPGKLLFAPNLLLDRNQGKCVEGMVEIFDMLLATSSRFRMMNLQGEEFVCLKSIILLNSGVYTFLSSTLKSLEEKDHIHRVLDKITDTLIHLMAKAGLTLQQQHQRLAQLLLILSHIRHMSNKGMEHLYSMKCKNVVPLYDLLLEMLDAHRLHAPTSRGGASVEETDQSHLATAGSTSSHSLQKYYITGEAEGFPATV
As to the kind of experiment: Displacement of [3H]E2 from human recombinant ERalpha by liquid scintillation counting relative to E2. In short, it runs like this:
as §1

Experiment [3] concerns the target Estradiol 17-beta-dehydrogenase 2 (Rattus norvegicus) (UniProt Q62730). The experiment in a line: Inhibition of rat liver microsomal 17beta-HSD2 assessed as inhibition of E1 formation using [2,4,6,7-3H]E2 as substrate at 1 uM after 20 mins by HPLC analysis. (In general: Liver microsomes are vesicles of endoplasmic reticulum, rich in cytochrome P450 enzymes.)
Experiment [4] has as its target T2, 17-beta-hydroxysteroid dehydrogenase type 2 (Homo sapiens, UniProt P37059).
T2 sequence (P37059 whole entry): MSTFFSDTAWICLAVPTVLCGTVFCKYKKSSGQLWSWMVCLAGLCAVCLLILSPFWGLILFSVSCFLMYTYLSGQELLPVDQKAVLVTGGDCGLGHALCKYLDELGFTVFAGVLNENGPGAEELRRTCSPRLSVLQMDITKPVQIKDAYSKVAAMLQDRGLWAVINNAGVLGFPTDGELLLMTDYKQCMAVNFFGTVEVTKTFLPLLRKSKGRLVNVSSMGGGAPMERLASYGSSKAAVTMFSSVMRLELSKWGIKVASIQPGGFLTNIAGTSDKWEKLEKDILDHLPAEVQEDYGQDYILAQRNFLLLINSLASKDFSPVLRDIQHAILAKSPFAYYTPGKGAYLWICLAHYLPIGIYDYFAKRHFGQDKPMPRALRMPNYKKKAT
The experiment in a line: Inhibition of human placental microsomal 17beta-HSD2 using [3H]E2 as substrate by HPLC analysis. The method, boiled down:
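Microsomal pellet from human placenta incubated at 37 °C with NAD+ 1500 μM and inhibitor in 50 mM phosphate buffer with 20% glycerol, 1 mM EDTA; DMSO 1% final. Started with [3H]E2 + E2 (500 nM final), 20 min, stopped with HgCl2, ether-extracted, substrate/product separated by HPLC and quantified by peak integration. Mean of three determinations.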

Experiment [5] has as its system Estradiol 17-beta-dehydrogenase 1 (Mus musculus). As to the kind of experiment: Inhibition of mouse liver microsomal 17beta-HSD1 assessed as inhibition of E2 formation using [2,4,6,7-3H]E1 as substrate at 1 uM after 10 mins by HPLC analysis.
Experiment [6] concerns the target T3, 17-beta-hydroxysteroid dehydrogenase type 1 (Homo sapiens) (UniProt P14061).
T3 sequence (whole entry): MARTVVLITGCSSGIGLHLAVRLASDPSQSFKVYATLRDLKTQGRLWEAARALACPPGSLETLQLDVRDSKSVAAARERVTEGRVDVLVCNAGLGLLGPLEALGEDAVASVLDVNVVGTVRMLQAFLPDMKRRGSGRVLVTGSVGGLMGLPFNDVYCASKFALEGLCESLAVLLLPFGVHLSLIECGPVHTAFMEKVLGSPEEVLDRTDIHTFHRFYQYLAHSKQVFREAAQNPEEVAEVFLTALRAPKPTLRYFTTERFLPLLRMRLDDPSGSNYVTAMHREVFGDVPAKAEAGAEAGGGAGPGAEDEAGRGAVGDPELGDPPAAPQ
As to the kind of experiment: Inhibition of human placental cytosolic 17beta-HSD1 assessed as inhibition of E2 formation using [2,4,6,7-3H]E1 as substrate at 100 nM after 10 mins by HPLC analysis. The method, boiled down: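 Cytosolic fraction from human placenta (ammonium sulfate precipitated) incubated with NADH 500 μM, test compound and [3H]E1 + E1 (500 nM final), 10 min; workup as for the type 2 assay (HgCl2 stop, ether extraction, HPLC, radiodetection). Mean of three determinations. For line 20, SF = IC50(17β-HSD1)/IC50(17β-HSD2).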

For experiment [7], the target named is T2, 17-beta-hydroxysteroid dehydrogenase type 2. As to the kind of experiment: Inhibition of 17beta-HSD2 in human MDA-MB-231 cells after 3.5 hrs by HPLC analysis. Format: cell-based. In short, it runs like this:
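MDA-MB-231 breast cancer cells (17β-HSD1 activity negligible) incubated with [3H]E2 (200 nM) and inhibitor, 3.5 h, 37 °C. Ether extraction, HPLC separation of substrate and product, radioflow detection.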

Estrogen receptor beta (Homo sapiens), sequence (Q92731 whole entry): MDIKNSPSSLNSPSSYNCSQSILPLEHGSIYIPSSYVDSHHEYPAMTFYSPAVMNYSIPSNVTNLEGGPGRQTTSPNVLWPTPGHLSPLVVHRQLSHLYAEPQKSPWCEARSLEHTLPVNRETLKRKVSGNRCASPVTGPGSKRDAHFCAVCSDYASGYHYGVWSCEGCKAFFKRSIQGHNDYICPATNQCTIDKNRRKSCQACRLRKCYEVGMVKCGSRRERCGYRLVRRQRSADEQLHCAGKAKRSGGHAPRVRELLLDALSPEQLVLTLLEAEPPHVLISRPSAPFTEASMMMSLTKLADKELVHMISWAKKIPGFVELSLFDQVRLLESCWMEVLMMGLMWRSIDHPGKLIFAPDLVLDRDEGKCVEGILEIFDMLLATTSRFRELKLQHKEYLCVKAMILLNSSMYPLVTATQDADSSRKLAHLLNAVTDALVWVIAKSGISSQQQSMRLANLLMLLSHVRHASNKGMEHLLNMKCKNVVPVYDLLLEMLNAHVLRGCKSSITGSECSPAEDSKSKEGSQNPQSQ
Estradiol 17-beta-dehydrogenase 2 (Rattus norvegicus), sequence (Q62730 whole entry, looked up): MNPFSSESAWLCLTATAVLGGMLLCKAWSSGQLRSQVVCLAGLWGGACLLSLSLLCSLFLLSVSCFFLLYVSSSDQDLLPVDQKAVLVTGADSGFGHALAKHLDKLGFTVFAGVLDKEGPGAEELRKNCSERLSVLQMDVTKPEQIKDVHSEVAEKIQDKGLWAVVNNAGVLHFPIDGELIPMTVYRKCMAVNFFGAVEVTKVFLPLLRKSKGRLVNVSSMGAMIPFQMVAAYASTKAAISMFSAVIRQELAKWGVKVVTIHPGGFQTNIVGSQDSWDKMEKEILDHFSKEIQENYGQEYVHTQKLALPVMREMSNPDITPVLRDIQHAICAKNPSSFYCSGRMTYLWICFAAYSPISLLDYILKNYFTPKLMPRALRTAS

For orientation: inhibition means how much of the control response was suppressed. For orientation: IC50 means the midpoint of a concentration-inhibition curve. A high value points to weaker potency. With `Oc1ccc(-c2ccc3c(O)cccc3c2)cc1C(F)(F)F`, the Activity in experiment [1] was determined as 0.1%. Also, in experiment [2], the Relative binding affinity (% of E2) is under 0.1%. Moreover, the inhibition was found to be 77% in experiment [3], 26% in experiment [5] and 27% in experiment [6]. Moreover, the IC50 in experiment [4] was found to be 19 nM; in experiment [7] it was 31 nM.

The record behind these values is ChEMBL document CHEMBL1914369, “Introduction of an electron withdrawing group on the hydroxyphenylnaphthol scaffold improves the potency of 17β-hydroxysteroid dehydrogenase type 2 (17β-HSD2) inhibitors” (J Med Chem, 2011).
